# According to ChEMBL document CHEMBL3046408, “Disease control effect of strevertenes produced by Streptomyces psammoticus against tomato fusarium wilt” (J Agric Food Chem, 2011):
# Active and inactive are the calls of the source. No cut-off for these calls is given here.
# How the values were obtained:
# Diaporthe citri = experiment: Antifungal activity against Diaporthe citri assessed as complete growth inhibition after 1 to 3 days by CLSI M38-A method; format: functional
# How it was run: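 Broth microdilution following CLSI M38-A. Mycelial-fragment suspension of the fungus at a final (0.5-5) × 10^4 fragments/mL. Antibiotic added to final concentrations of 0.125 to 64 μg/mL. Incubated at 28 °C for 1-3 days. Wells read visually; MIC is the lowest concentration giving complete growth inhibition.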
# Alternaria brassicicola = experiment: Antifungal activity against Alternaria brassicola assessed as complete growth inhibition after 1 to 3 days by CLSI M38-A method; format: functional
# How it was run: (§1)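 Broth microdilution in 96-well plates following CLSI M38-A. Conidial suspensions were dispensed to a final (0.5-5) × 10^4 spores/mL, with compound at final 0.125 to 64 μg/mL. Plates were incubated at 28 °C for 1-3 days. MIC was read visually as the lowest concentration giving complete growth inhibition.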
# Aspergillus oryzae = experiment: Antifungal activity against Aspergillus oryzae assessed as complete growth inhibition after 1 to 3 days by CLSI M38-A method; format: functional; how it was run: as §1
# [1] = test system: Fusarium oxysporum f. sp. cucumerinum; experiment: Antifungal activity against Fusarium oxysporum f.sp. cucumerinum assessed as complete growth inhibition after 1 to 3 days by CLSI M38-A method; format: functional; how it was run: as §1
# Alternaria mali = experiment: Antifungal activity against Alternaria mali assessed as complete growth inhibition after 1 to 3 days by CLSI M38-A method; format: functional; how it was run: as §1
# Rhizoctonia solani = experiment: Antifungal activity against Rhizoctonia solani assessed as complete growth inhibition after 1 to 3 days by CLSI M38-A method; format: functional
# How it was run: (§2)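 CLSI M38-A microdilution in 96-well plates, inoculated with mycelial-fragment suspensions at a final (0.5-5) × 10^4 fragments/mL. Compound was added at final concentrations from 0.125 to 64 μg/mL. After 1-3 days at 28 °C, MIC was scored by eye as the lowest concentration completely inhibiting growth.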
# Colletotrichum coccodes = experiment: Antifungal activity against Colletotrichum cocodes assessed as complete growth inhibition after 1 to 3 days by CLSI M38-A method; format: functional; how it was run: as §1
# [2] = test system: Colletotrichum orbiculare; experiment: Antifungal activity against Colletotrichum orbiculare assessed as complete growth inhibition after 1 to 3 days by CLSI M38-A method; format: functional; how it was run: as §1
# [3] = test system: Colletotrichum gloeosporioides; experiment: Antifungal activity against Colletotrichum gloeosporioides assessed as complete growth inhibition after 1 to 3 days by CLSI M38-A method; format: functional; how it was run: as §1
# [4] = test system: Fusarium oxysporum f. sp. lycopersici; experiment: Antifungal activity against Fusarium oxysporum f.sp. lycopersici assessed as complete growth inhibition after 1 to 3 days by CLSI M38-A method; format: functional; how it was run: as §1
# Sclerotinia sclerotiorum = experiment: Antifungal activity against Sclerotinia sclerotiorum assessed as complete growth inhibition after 1 to 3 days by CLSI M38-A method; format: functional; how it was run: as §2
# [5] = test system: Fusarium oxysporum f. sp. lycopersici; experiment: Antifungal activity against Fusarium oxysporum f.sp. lycopersici JCM 12575 in tomato plants assessed as inhibition of Fusarium wilt disease severity at 1 ug/mL measured after 10 days of inoculation under green house condition; format: functional, organism-based
# How it was run: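 Greenhouse assay. F. oxysporum f.sp. lycopersici JCM 12575 was grown in Czapek Dox broth at 28 °C for 14 days, and the inoculum was 2 × 10^6 conidia/mL. Wounded tomato seedling roots were dipped for 10 min, potted, and soil-drenched with 5 mL of compound (1, 10, 100, 500 μg/mL); controls received sterile water. Plants spent 24 h in a 28 °C dew chamber, then went to the greenhouse. Disease severity was scored 0-5 at 10 days post-inoculation.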
# Cercospora canescens = experiment: Antifungal activity against Cercospora canescens assessed as complete growth inhibition after 1 to 3 days by CLSI M38-A method; format: functional; how it was run: as §1
# Ilyonectria destructans = experiment: Antifungal activity against Ilyonectria radicicola assessed as complete growth inhibition after 1 to 3 days by CLSI M38-A method; format: functional; how it was run: as §1
# Solanum lycopersicum = experiment: Phytotoxicity in Solanum lycopersicum (tomato) plants upto 500 ug/mL; format: organism-based; conditions: in vivo
Compound,MIC (Diaporthe citri) [µg/mL],MIC (Alternaria brassicicola) [µg/mL],MIC (Aspergillus oryzae) [µg/mL],MIC [1] [µg/mL],MIC (Alternaria mali) [µg/mL],MIC (Rhizoctonia solani) [µg/mL],MIC (Colletotrichum coccodes) [µg/mL],MIC [2] [µg/mL],MIC [3] [µg/mL],MIC [4] [µg/mL],MIC (Sclerotinia sclerotiorum) [µg/mL],inhibition [5],MIC (Cercospora canescens) [µg/mL],MIC (Ilyonectria destructans) [µg/mL],Activity (Solanum lycopersicum)
C[C@H]1/C=C/C=C/C=C/C=C/C=C/[C@@H](O)[C@H](C(=O)O)[C@H](O)C[C@H](O)CCC[C@H](O)C[C@H](O)C[C@H](O)[C@@H](C)C(=O)O[C@@H]1C [STREVERTENE A],32,> 64,16,16,16,> 64,8,8,8,16,8,Active,16,16,Non-toxic
CC[C@H]1C(=O)O[C@H](C)[C@@H](C)/C=C/C=C/C=C/C=C/C=C/[C@@H](O)[C@H](C(=O)O)[C@H](O)C[C@H](O)CCC[C@H](O)C[C@H](O)C[C@@H]1O [STREVERTENE B],32,> 64,10,8,16,> 64,8,4,8,8,8,Active,32,16,Non-toxic
